We go through 13 compounds from ChEMBL document CHEMBL3822361, “Novel 1,6-naphthyridin-2(1H)-ones as potential anticancer agents targeting Hsp90” (Eur J Med Chem, 2016).

Calls of active or inactive are those of the source. The rule behind the calls is not given here.

Data set [1] addresses T1, Heat shock protein HSP90 (Homo sapiens) (UniProt P07900+P08238). The data set can be described thus: Inhibition of HSP90 in human MCF7 cells assessed as induction of prosurvival heat shock response at 1.5 times IC50 measured after 48 hrs by Western blot analysis. The class given is cell-based. The method in brief: (§1)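 Cells seeded in 6-well plates, 24 h at 37 °C, 5% CO2, then exposed 48 h to compound or 17-AAG in DMSO (1% final) or to vehicle. Lysed 2 h on ice in buffer with protease and phosphatase inhibitors, sonicated, protein measured by BCA. Equal protein run on SDS-PAGE, moved to PVDF, primary antibodies overnight at 4 °C, HRP secondary 1 h, ECL chemiluminescence.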
Background: A western blot detects proteins with antibodies after separation by electrophoresis.

Data set [2] deals with MCF7. In words: Effect on HSP90 level in human MCF7 cells at 1.5 times IC50 measured after 48 hrs by western blot analysis. The settings on record: mcf7, 48 h. The format is cell-based. In short, it runs like this: as §1
The test system of data set [3] is MCF7. In words: Antiproliferative activity against human MCF7 cells measured after 48 hrs by MTT assay. The class given is functional, cell-based. The note with it: MCF7, 48 h. The method in brief:
(§2)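 Cells grown in DMEM with 2 mM L-glutamine, penicillin/streptomycin and 5% FBS at 37 °C, 5% CO2; seeded 6000/well in 96-well plates, attached 24 h. Compounds added over a concentration range in DMSO (1% final), 48 h. MTT (2.5 mg/mL in PBS) added for 3.5 h, formazan dissolved in DMSO, OD 570 nm. Growth relative to 1% DMSO; IC50 from separate triplicate experiments.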
On the technique in general: Tetrazolium dyes change colour on reduction, which living cells bring about.

Data set [4] deals with MDA-MB-468. The data set can be described thus: Effect on actin level in human MDA-MB-468 cells at 1.5 times IC50 measured after 48 hrs by western blot analysis. The class given is cell-based. The note with it: mda-mb-468, 48 h. The method in brief: as §1
The test system of data set [5] is MDA-MB-468. The data set can be described thus: Effect on cell cycle distribution in human MDA-MB-468 cells assessed as accumulation at G2/M-phase at 2 uM measured after 48 hrs by propidium iodide staining-based flow cytometry. The format is functional. In short, it runs like this:
(§3)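 MDA-MB-468 seeded 40,000/well in 24-well plates, 24 h at 37 °C, 5% CO2, then treated 48 h with compounds in DMSO (1% final). Cells trypsinized, washed in PBS, fixed in 70% ethanol, rehydrated in PBS, stained with propidium iodide in PBS. Phase distribution (G1, S, G2/M, polyploid, subG1) read by flow cytometry.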
A general note: Flow cytometry measures light scatter and fluorescence of single cells or particles in a stream.

In data set [6] the test system is MDA-MB-468. The data set can be described thus: Antiproliferative activity against human MDA-MB-468 cells measured after 48 hrs by MTT assay. The format is functional, cell-based. The settings on record: MDA-MB-468, 48 h. The method in brief: as §2
Data set [7] concerns the target T1, Heat shock protein HSP90 (Homo sapiens). The data set can be described thus: Inhibition of HSP90 in human MCF-7 cells assessed as ER-alpha protein degradation at 1.5 times IC50 measured after 48 hrs by western blot analysis.
Data set [8] relates to MDA-MB-468. In words: Effect on HSP90 level in human MDA-MB-468 cells at 1.5 times IC50 measured after 48 hrs by western blot analysis. The format is cell-based. The settings on record: mda-mb-468, 48 h. In short, it runs like this: as §1
Data set [9] concerns the target T1, Heat shock protein HSP90 (Homo sapiens). In words: Inhibition of HSP90 in human MCF7 cells assessed as Raf-1 protein degradation at 1.5 times IC50 measured after 48 hrs by western blot analysis. The format is cell-based. The method in brief:
as §1

Data set [10] concerns MCF7. The data set can be described thus: Effect on actin level in human MCF7 cells at 1.5 times IC50 measured after 48 hrs by western blot analysis. The settings on record: mcf7, 48 h. The format is cell-based. In short, it runs like this: as §1
The target in data set [11] is T1, Heat shock protein HSP90 (Homo sapiens). The data set can be described thus: Inhibition of HSP90 in human MDA-MB-468 cells assessed as Raf-1 protein degradation at 1.5 times IC50 measured after 48 hrs by western blot analysis. The format is cell-based. The method in brief: as §1
Data set [12] has as its system MDA-MB-468. In words: Induction of apoptosis in human MDA-MB-468 cells at 2 uM measured after 48 hrs by Annexin V-FITC/propidium iodide staining-based flow cytometry. The class given is functional, cell-based. The method in brief:
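Cells incubated 24 h at 37 °C, 5% CO2, then given compounds in DMSO (1% final) for 48 h. Floating and trypsinized adherent cells pooled, PBS-washed, stained with annexin V-FITC plus propidium iodide in binding buffer, 15 min on ice in the dark. Flow cytometry, ≥10 000 events per sample; annexin V-positive cells scored as apoptotic.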

The target in data set [13] is T1, Heat shock protein HSP90 (Homo sapiens). The data set can be described thus: Inhibition of HSP90 in human MCF7 cells assessed as ER-alpha protein degradation at 1.5 times IC50 measured after 48 hrs by western blot analysis. The format is cell-based. The method in brief: as §1
Data set [14] concerns MDA-MB-468. The data set can be described thus: Induction of apoptosis in human MDA-MB-468 cells assessed as mortality at 10 uM measured after 48 hrs by Annexin V-FITC/propidium iodide staining-based flow cytometry. The note with it: MDA-MB-468, 48 h. The class given is functional. The method in brief:
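MDA-MB-468 cells seeded in wells, held 24 h at 37 °C in 5% CO2, then exposed to compound in DMSO (1% DMSO final) for 48 h. Floating and trypsinised adherent cells pooled, PBS-washed, stained with annexin V-FITC plus propidium iodide in binding buffer 15 min on ice in the dark. Flow cytometry, ≥10 000 events per sample; annexin V-positive cells scored apoptotic.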

Data set [15] concerns MDA-MB-468. The data set can be described thus: Effect on cell cycle in human MDA-MB-468 cells assessed as accumulation at subG1-phase at 10 uM measured after 48 hrs by propidium iodide staining-based FACS analysis. The format is functional. In short, it runs like this:
as §3

Data set [16] concerns MDA-MB-468. In words: Cell cycle arrest in human MDA-MB-468 cells at 10 uM measured after 48 hrs by propidium iodide staining-based FACS analysis. The class given is functional. In short, it runs like this: as §3

As usually defined, the IC50 is the concentration that inhibits the measured activity by half. A low value points to higher potency. On to `CN(C)CCNc1cc2c(cn1)cc(NC(=O)c1cccc(-c3ccccc3)c1)c(=O)n2C`, for which the inhibition entry in [1], in [7], in [9], in data set [11] and in [13] was “Active” each time. Moreover, the Activity result in the data set on MCF7 [2] was “Toxic”; in the data set on MDA-MB-468 [4] it was “Non-toxic”; with MDA-MB-468 [8], “Toxic”; in the data set on MCF7 [10], “Non-toxic”. The IC50 with MCF7 [3] was determined as 1.93 µM; in the data set on MDA-MB-468 [6] it was 1.68 µM. The outcome in the data set on MDA-MB-468 [5] was inactive. Also, the outcome with MDA-MB-468 [12] was Active.

Consider `CN(C)CCNc1cc2c(cn1)cc(NC(=O)c1ccc(N)cc1)c(=O)n2C`, for which the IC50 in the data set with MCF7 [3] is 55.8 µM; with MDA-MB-468 [6] it was 20.4 µM.

With `Cn1c(=O)c(NC(=O)c2ccc(N)cc2)cc2cnc(NCCN3CCOCC3)cc21`, the IC50 in the data set with MCF7 [3] and in the data set on MDA-MB-468 [6] was greater than 100 µM in each case.

Regarding `COc1cccc(C(=O)Nc2cc3cnc(NCCN(C)C)cc3n(C)c2=O)c1`, the IC50 amounted to 43.2 µM in the data set with MCF7 [3] and 17.4 µM in the data set on MDA-MB-468 [6].

On to `Cn1c(=O)c(NC(=O)c2ccc(O)cc2)cc2cnc(NCCN3CCOCC3)cc21`, for which the IC50 in the data set on MCF7 [3] and in the data set on MDA-MB-468 [6] was greater than 100 µM in each case.

What is called mortality is the percentage killed. As for `COc1ccc(C(=O)Nc2cc3cnc(N4CCN(CCO)CC4)cc3n(C)c2=O)cc1`, the Activity entry in the data set with MCF7 [2], with MDA-MB-468 [4], in the data set on MDA-MB-468 [8] and in the data set with MCF7 [10] was “Non-toxic” throughout. The IC50 with MCF7 [3] amounted to 8.59 µM; with MDA-MB-468 [6], 10.5 µM. Also, the inhibition result in data set [7], in data set [9], in data set [11] and in [13] was “Active” throughout. Besides, the mortality at 10 µM in the data set on MDA-MB-468 [14] is 40%. Also, in the data set with MDA-MB-468 [15], the result was Active. In the data set on MDA-MB-468 [16], the result was inactive.

Turning to `Cn1c(=O)c(NC(=O)c2cccc(-c3ccccc3)c2)cc2cnc(NCCN3CCOCC3)cc21`, the Activity entry with MCF7 [2], with MDA-MB-468 [4], in the data set with MDA-MB-468 [8] and in the data set on MCF7 [10] was “Non-toxic” each time. The results for the IC50 in the data set on MCF7 [3] and in the data set on MDA-MB-468 [6] were 4.85 µM and 1.96 µM, respectively. Further, the result with MDA-MB-468 [5] was Active. Further, the inhibition result in data set [7], in [9], in [11] and in [13] was “Active” in each case. Besides, in the data set with MDA-MB-468 [12], the outcome was inactive.

With `CC(=O)Nc1cc2cnc(NCCN(C)C)cc2n(C)c1=O`, the IC50 with MCF7 [3] and in the data set on MDA-MB-468 [6] was greater than 100 µM throughout.

`COc1cc(C(=O)Nc2cc3cnc(NCCN(C)C)cc3n(C)c2=O)cc(OC)c1OC`: the IC50 in the data set on MCF7 [3] was 21.5 µM; with MDA-MB-468 [6] it was 15.6 µM.

`COc1ccc(C(=O)Nc2cc3cnc(NCCN4CCOCC4)cc3n(C)c2=O)cc1`: the IC50 with MCF7 [3] and in the data set on MDA-MB-468 [6] was greater than 100 µM in each case.

Turning to `CCCNc1cc2c(cn1)cc(NC(=O)c1cccc(-c3ccccc3)c1)c(=O)n2C`, the Activity result in the data set with MCF7 [2], in the data set with MDA-MB-468 [4], in the data set on MDA-MB-468 [8] and in the data set on MCF7 [10] was “Non-toxic” throughout. The IC50 is 6 µM in the data set with MCF7 [3] and 1.87 µM in the data set with MDA-MB-468 [6]. For the same compound, the result in the data set with MDA-MB-468 [5] was Active. In addition, the inhibition result in [7], in data set [9], in data set [11] and in [13] was “Active” throughout. The result with MDA-MB-468 [12] was inactive.

Turning to `Cn1c(=O)c(NC(=O)c2ccccc2)cc2cnc(NCCN3CCOCC3)cc21`, the IC50 in the data set on MCF7 [3] and with MDA-MB-468 [6] was greater than 100 µM each time.

On to `COc1cccc(C(=O)Nc2cc3cnc(NCCN4CCOCC4)cc3n(C)c2=O)c1`, for which the IC50 in the data set with MCF7 [3] and in the data set on MDA-MB-468 [6] was greater than 100 µM throughout.
